Screening data as filed in PubChem.
This is a sample that favours compounds with a hit; in the whole collection about 3.5% have one here.
MrgX1 allo act: human MrgX1 positive allosteric modulation, primary screen; 310,000 compounds, 0.63% hits; MrgX1-HEK293, Fluo-4 calcium flux, FDSS; hits give high values; Q96LB2; B-score at 10 µM;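 active = plate-corrected calcium response at least 3 library SD above typical, normal starting fluorescence, not activating the receptor alone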;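 also: compound read alongside a low EC10 to EC30 dose of BAM8-22 agonist; peak minus trough fluorescence over baseline measured at the second addition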
Target sequence (Q96LB2 whole entry, looked up): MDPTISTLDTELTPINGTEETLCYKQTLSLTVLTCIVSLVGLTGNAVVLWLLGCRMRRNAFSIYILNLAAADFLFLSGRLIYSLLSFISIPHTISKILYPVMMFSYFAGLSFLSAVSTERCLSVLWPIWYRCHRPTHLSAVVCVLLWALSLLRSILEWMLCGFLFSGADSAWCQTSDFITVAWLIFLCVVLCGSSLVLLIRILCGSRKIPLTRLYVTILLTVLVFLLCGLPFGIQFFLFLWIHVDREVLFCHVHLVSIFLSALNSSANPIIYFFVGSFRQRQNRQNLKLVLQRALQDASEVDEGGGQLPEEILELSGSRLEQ
MrgX1 ag: activates human MrgX1 receptor signaling | Q96LB2 | MrgX1-HEK293 cells, Fluo-4 calcium fluorescence, agonist mode; hits give high values | B-score at 10 µM | 310,000 compounds, 0.44% hits | AID 588627;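 active = calcium response B-score plate-corrected fluorescence ratio at least 3 library SD, with starting fluorescence B-score inside 5 SD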
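Test system: Stable human MrgX1 HEK293 cell line | Schedule: Overnight plating before 1 h dye loading | Read-out basis: Baseline-normalised fluorescence change ratio, B-scored | Detection: Kinetic calcium dye fluorescence, Fluo-4 NW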
RGS4 pot: potentiators or activators of RGS4; HEK293 M3R/inducible RGS4, carbachol calcium flux Fluo4; hits give low values; 310,000 compounds, 0.92% hits; B-score at 10 µM; AID 463111;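 active = B-score of the integrated calcium signal more than 4 SD below the library mean, with starting fluorescence not abnormally high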;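 also: negative B-score means reduced calcium response which marks RGS4 activation or potentiation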
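test system = M3R-expressing HEK293 line, RGS4 induced by doxycycline | probe or stimulus = carbachol at ECmax as muscarinic agonist stimulus | timing = dye loading 30 min 37 °C, buffer rest 30 min RT | signal = calcium dye Fluo4 fluorescence | evaluation = B score from integrated fluorescence ratio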
MrgX1 antag: antagonists of human MrgX1 receptor. B-score at 10 µM. AID 588676. 310,000 compounds, 1.3% hits. MRGX1-HEK293 calcium flux, Fluo-4, BAM8-22 antagonism; hits give low values. Q96LB2;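 active = calcium-response B-score plate-corrected more than 3 library SD below zero, starting fluorescence within 5 deviations, no agonist response on first addition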;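 also: peak minus trough fluorescence over baseline after final BAM8-22 challenge near maximal dose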
RGS4 inh: human RGS4 inhibition; P49798; HEK293 M3R/RGS4 inducible, Fluo-4 calcium flux; hits give high values; triggered by carbachol at its EC20; B-score at 10 µM; 310,000 compounds, 0.45% hits;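 active = B-score, a plate-corrected calcium signal, over three deviations above library mean, with baseline fluorescence within five deviations of library mean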;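 also: RGS4 expression induced by doxycycline in cells with stable M3 receptor; B-score is computed from the integrated fluorescence ratio over baseline after carbachol; higher B-score means a larger calcium signal and so more RGS4 inhibition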
Target sequence (P49798 whole entry, looked up): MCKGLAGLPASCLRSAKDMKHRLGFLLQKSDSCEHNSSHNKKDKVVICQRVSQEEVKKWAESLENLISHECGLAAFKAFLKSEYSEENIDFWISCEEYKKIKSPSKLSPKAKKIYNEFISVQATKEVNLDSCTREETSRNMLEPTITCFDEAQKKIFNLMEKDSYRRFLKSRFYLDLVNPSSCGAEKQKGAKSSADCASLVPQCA
RGS4 block valid: validation of RGS4 inhibitors; shares compounds with RGS4 inh; HEK293 M3R/RGS4, carbachol calcium Fluo-4 fluorescence; carbachol added at its EC20; 0 = buffer wells, 100 = carbachol control; calcium response, % at 10 µM; 1,700 compounds, 65% hits;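 active = duplicate-averaged calcium response above the buffer-only control mean plus 5 SD of those controls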;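 also: integrated fluorescence ratio F max minus min over baseline F0; higher response in RGS4-induced cells means RGS4 inhibition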
RGS4 uninduced: counter-screen for RGS4 inhibitors: effect in non-induced cells; shares compounds with RGS4 inh; HEK293 M3R non-induced, carbachol calcium Fluo-4; submaximal (EC20) carbachol stimulus; buffer wells 0%, carbachol control wells 100%; activity (percent), % at 10 µM; 1,900 compounds, 20% hits; call rule not given here;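 also: RGS4 induction absent so cells express M3R without RGS4; higher means more calcium signal and flags a non-specific hit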
RGS4 inh ctr2: second RGS4 inhibitor counter-screen in uninduced cells lacking carbachol | HEK293 M3R/RGS4 non-induced, Fluo-4 calcium, no carbachol; normalised: buffer wells 0%, carbachol wells 100% | shares compounds with RGS4 inh | calcium response (agonist-mode artifact), % at 10 µM | 1,900 compounds, 22% hits;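 active = duplicate-averaged calcium rise in uninduced cells above buffer wells' mean plus 5 SD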
MrgX1 ag confirm: confirmation of human MrgX1 receptor agonists; shares compounds with MrgX1 ag; MrgX1-HEK293, Fluo-4 calcium fluorescence, FDSS; activation, % at 10 µM; 600 compounds, 78% hits; AID 602412;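 active = calcium signal rise, corrected for plate position, at least 3 library SD high, with starting brightness within 5 such deviations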
MrgX1 PAM conf: reconfirmed allosteric activator of human MrgX1 receptor. shares compounds with MrgX1 allo act. MrgX1-HEK293, Fluo-4 calcium fluorescence, FDSS. activation (ratio percentage), % at 10 µM. 1,200 compounds, 13% hits;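 active = ratio at least 3 SD above the weak peptide control, stable starting fluorescence, no direct agonism earlier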;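 also: compound followed by low BAM8-22 agonist challenge near EC20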
HEK293 Ca flux: counter-screen for MrgX1 antagonists: effect in parental HEK293 cells; fluorescence ratio F(max-min)/F0 at 10 µM; shares compounds with MrgX1 antag; AID 624111; 4,000 compounds, 2% hits; Fluo-4 calcium fluorescence, FDSS;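 active = duplicate-averaged calcium fluorescence ratio at least three times the standard deviation of buffer wells, a nonspecific response in parental cells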
HEK293 Ca counter: activity in parental HEK293 cells without MrgX1; shares compounds with MrgX1 antag; parental HEK293 calcium flux, Fluo-4 fluorescence ratio; hits give high values; fluorescence ratio F(max-min)/F0 at 10 µM; 4,000 compounds, 0.4% hits;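 active = calcium fluorescence ratio, averaged over duplicates, at least 3 SD of the buffer-well ratio, meaning a nonspecific response in receptor-free cells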;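 also: untransfected parental HEK293 lacking MrgX1 used as counterscreen for MrgX1 allosteric activators; fluorescence change taken during the second addition on a kinetic imager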
HEK293 Ca cntr2: activity in parental HEK293 cells lacking MrgX1 receptor. shares compounds with MrgX1 antag. Fluo-4 calcium fluorescence (FDSS); hits give high values. fluorescence ratio F(max-min)/F0 at 10 µM. 4,000 compounds, 8.7% hits. AID 624115;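 active = calcium fluorescence ratio at least three times the spread of buffer wells, meaning a non-specific response in parental cells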
* marks the source's active call; other numbers are inactive results; i = inactive; . = not tested or not shown.

SMILES | MrgX1 allo act | MrgX1 ag | RGS4 pot | MrgX1 antag | RGS4 inh | RGS4 block valid | RGS4 uninduced | RGS4 inh ctr2 | others
O=C1CC(c2ccco2)CC(O)=C1C=Nc1cc(Cl)ccc1O (stereo not drawn) | 10.1* | i | i | i | i | . | . | . | MrgX1 PAM conf=41.2%*;HEK293 Ca flux=i;HEK293 Ca counter=i;HEK293 Ca cntr2=i
Cc1c(NC(=O)c2cc(-c3cccs3)nc3ccccc23)c(=O)n(-c2ccccc2)n1C | i | i | i | i | i | . | . | .
N#CC1(Nc2cccc(Br)c2)C(=O)Nc2ccccc21 (stereo not drawn) | i | 53.8* | i | i | 10.3* | 44.5%* | 29.5%* | 76.5%* | MrgX1 ag confirm=194.8%*;HEK293 Ca flux=i;HEK293 Ca counter=i;HEK293 Ca cntr2=48.8*
CCc1nc2ccc(C(=O)N3CCN(c4ccc([N+](=O)[O-])cc4)CC3)cc2nc1CC | i | i | i | i | i | . | . | .
O=C(NCCc1ccccc1)C1CC(=O)N(CCc2ccccc2)C1 (stereo not drawn) | i | i | i | i | i | . | . | .
CC(=O)N1CC(=O)N=C1SCC(=O)Nc1nc(C)c(-c2ccccc2)s1 | i | i | i | i | i | i | i | i
COc1ccc(NC(=O)CC2SC(=NCc3ccccc3OC)NC2=O)cc1 (stereo not drawn) | i | i | i | i | i | . | i | i
Cn1ccnc1SCC(=O)c1cccc(C(F)(F)F)c1 | i | i | i | i | i | . | . | .
O=C(NN1CCOCC1)c1ccc(Br)cc1 | i | i | i | i | i | . | . | .
O=C(CSc1nc2c(cnn2-c2ccc(F)cc2)c(=O)[nH]1)N1CCCc2ccccc21 | i | i | i | i | i | i | i | i
CC1CN(S(=O)(=O)c2ccc(C(=O)N(CCCN(C)C)c3nc4cc5c(cc4s3)OCCO5)cc2)CC(C)O1 (stereo not drawn) | i | i | i | i | i | . | . | .
Cc1ccc(C(=O)Nc2cccc(C(=O)NCc3ccccc3)c2)o1 | i | i | i | i | i | . | . | .
COc1cc(C2C(C#N)=C(N)Oc3cc(N(C)C)ccc32)cc2c1OCO2 (stereo not drawn) | i | 93.6* | i | i | i | i | i | 108.5%* | MrgX1 ag confirm=273.2%*;HEK293 Ca flux=i;HEK293 Ca counter=i;HEK293 Ca cntr2=86.4*
CCn1c2ccccc2c2cc(/C=N/NC(=O)c3cc(O)cc(O)c3)ccc21 | i | i | i | i | 8.96* | 42.5%* | 31.0%* | i
O=C(CCN1CCN(c2ccccc2F)CC1)c1ccc(Br)cc1 | i | 40* | i | i | 18.9* | 39.0%* | i | 8.5%* | MrgX1 ag confirm=i;HEK293 Ca flux=i;HEK293 Ca counter=i;HEK293 Ca cntr2=i
CCN(CC)S(=O)(=O)c1cccc(NC(=O)C2SC(=Nc3ccc(C)cc3C)C(C(=O)NC(C)COC)=C2N)c1 (stereo not drawn) | i | i | i | i | i | . | . | .
Cc1cnnn1-c1ccc(C(=O)CCl)cc1 | i | 28.4* | i | i | 10.8* | 85.5%* | 38.5%* | 19.0%* | MrgX1 ag confirm=252.4%*;HEK293 Ca flux=i;HEK293 Ca counter=i;HEK293 Ca cntr2=47.7*
